Drawing on PubChem BioAssay, this text covers GFP response vs DMSO, GFP response relative to DMSO and GFP response, % of DMSO for 14 compounds.

Molecules are shown by their SMILES. Active and inactive are the calls of the source.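 The calls were made as follows, unless noted: active = GFP response above 150% of the DMSO level; inconclusive = fewer than 70 events counted for a yeast strain; inactive = the rest.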

The nature of test [1]: hit retest on RPL19A-GFP reporter strain – cell-based, S. cerevisiae, flow cytometry, cherry picks, mother/daughter gates, confirmation (AID 2270;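 active = GFP response below 50% of the DMSO control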). The settings on record: 3 h, at 10 µM, stronger effect = lower value, 100 = same GFP as DMSO wells.
Test [2] is described as follows: yeast TOR pathway reporter LAP4-GFP change – cell-based, cherry picks, flow cytometry, mother/daughter gates, confirmation (AID 2271;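 active = GFP response above 150% of the DMSO control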;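 also: ratio of sample to DMSO plate mean so 100% equals DMSO level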). The settings on record: S. cerevisiae LAP4-GFP strain, 3 h, at 10 µM, stronger effect = higher value, 100 means same as DMSO control. The procedure, abridged: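 Material: Alexa 633-stained baker's yeast GFP-fusion strain; Compound dosing: single test-compound dose, 10 µM final; Incubation: 30 °C, 3 h compound incubation, rotating; Detection: HT flow cytometry, GFP fluorescence channel; Control set: positive rapamycin (400 ng/mL), negative DMSO.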

Test [3] can be described thus: TOR pathway reporter MEP2-GFP, retest of hits – S. cerevisiae, flow cytometry GFP, cherry picks, confirmation (AID 2272;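 active = GFP response above 150% of the DMSO control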;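 also: ratio of well signal to plate DMSO mean so 100% equals DMSO level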). The settings on record: S. cerevisiae MEP2-GFP strain, 3 h, at 10 µM, stronger effect = higher value.
The nature of test [4]: yeast AGP1-GFP fluorescence change, single-dose – cell-based, flow cytometry, S. cerevisiae, cherry picks, confirmation (AID 2273).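 Also: median GFP channel fluorescence over the whole cell population gate.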 The settings on record: S. cerevisiae AGP1-GFP strain, 3 h, at 10 µM.
Test [5] is described as follows: TOR pathway CIT2 reporter hit retest – S. cerevisiae, GFP fusion, cherry picks, mother/daughter gates, confirmation (AID 2274). The settings on record: S. cerevisiae CIT2-GFP strain, flow cytometry, 3 h, at 10 µM, stronger effect = higher value.
The mark [6] stands for this setting: measured here: daughter cell gate.
Setting [7] is: measured here: mother cell gate.
Where [8] appears, read: measured here: daughter cell gate response.
The mark [9] stands for this setting: measured here: mother cell gate response.

Turning to `COc1ccc2c(c1)c(C(C)=O)c(C)n2-c1ccccc1OC`, the GFP response vs DMSO is 96.5% (inactive) in test [1], 97.8% in test [1] (setting [6]), 95.4% in test [1] (setting [7]) and 101% (inactive) in test [3]. Besides, the GFP response relative to DMSO in test [2] is 101% (inactive); in test [2] (setting [8]), 99%; in test [2] (setting [9]), 101%. For the same compound, the GFP response, % of DMSO in test [4] is 107% (inactive); in test [5], 103% (inactive); in test [5] (setting [6]), 101%; in test [5] (setting [7]), 103%.
`COc1ccc(-c2sc(C(=O)c3ccc(Cl)cc3Cl)cc2CC(=O)O)cc1`: the GFP response vs DMSO in test [1] is 96% (inactive); in test [1] (setting [6]), 95.9%; in test [1] (setting [7]) it was 95.8%; in test [3], 122% (inactive). Also, the results for the GFP response relative to DMSO in test [2], in test [2] (setting [8]) and in test [2] (setting [9]) were 130% (inactive), 127% and 131%, respectively. The GFP response, % of DMSO was 101% (inactive) in test [4], 104% (inactive) in test [5], 105% in test [5] (setting [6]) and 104% in test [5] (setting [7]).
As for `O=C(/C(=C/c1ccccc1)n1cncn1)c1ccc(Cl)cc1Cl`, the GFP response vs DMSO in test [1] was 96% (inactive); in test [1] (setting [6]), 92.7%; in test [1] (setting [7]), 93.5%; in test [3] it was 98.8% (inactive). Also, the GFP response relative to DMSO in test [2] was 149% (inactive); in test [2] (setting [8]), 125%; in test [2] (setting [9]), 162%. Besides, the GFP response, % of DMSO is 106% (inactive) in test [4], 86% (inactive) in test [5], 85.7% in test [5] (setting [6]) and 79.8% in test [5] (setting [7]).
For the compound `COc1ccc(N2C(=O)c3cccc4cccc(c34)C2=O)nn1`, the GFP response vs DMSO in test [1] was 98% (inactive); in test [1] (setting [6]) it was 97.3%; in test [1] (setting [7]), 98.7%; in test [3] it was 97.8% (inactive). Besides, the GFP response relative to DMSO in test [2] was 89% (inactive); in test [2] (setting [8]), 91%; in test [2] (setting [9]), 91.1%. In addition, the GFP response, % of DMSO was 98% (inactive) in test [4], 92.6% (inactive) in test [5], 93.2% in test [5] (setting [6]) and 91.2% in test [5] (setting [7]).
Regarding `CCOc1ccc(C(C)=O)cc1N1C(=O)C2C3C=CC(O3)C2C1=O` (centres undefined), the GFP response vs DMSO is 100% (inactive) in test [1], 105% in test [1] (setting [6]), 95.6% in test [1] (setting [7]) and 103% (inactive) in test [3]. For the same compound, the GFP response relative to DMSO in test [2] is 136% (inactive); in test [2] (setting [8]), 132%; in test [2] (setting [9]), 136%. The GFP response, % of DMSO in test [4] was 97.9% (inactive); in test [5] it was 110% (inactive); in test [5] (setting [6]), 110%; in test [5] (setting [7]) it was 104%.
Consider `O=C(OCC(=O)N1CCN(C(=O)c2ccco2)CC1)c1cc(-c2ccccc2)nc2ccccc12`, for which the GFP response vs DMSO was 76.3% (inactive) in test [1], 66.6% in test [1] (setting [6]), 70.5% in test [1] (setting [7]) and 130% (inactive) in test [3]. For the same compound, the GFP response relative to DMSO is 161% (active) in test [2], 117% in test [2] (setting [8]) and 153% in test [2] (setting [9]). Also, the GFP response, % of DMSO is 136% (inactive) in test [4], 134% (inactive) in test [5], 114% in test [5] (setting [6]) and 130% in test [5] (setting [7]).
Turning to `O=C(NCC(=O)N1CCCC1)c1cccs1`, the GFP response vs DMSO in test [1] was 99.8% (inactive); in test [1] (setting [6]) it was 99.6%; in test [1] (setting [7]) it was 100%; in test [3], 100% (inactive). For the same compound, the GFP response relative to DMSO in test [2] is 99.2% (inactive); in test [2] (setting [8]) it was 97.6%; in test [2] (setting [9]), 98.3%. The GFP response, % of DMSO is 97.2% (inactive) in test [4], 104% (inactive) in test [5], 105% in test [5] (setting [6]) and 104% in test [5] (setting [7]).
As to `Cc1cc(C)c(C(=O)COC(=O)c2ccc([N+](=O)[O-])o2)cc1C`, the GFP response vs DMSO is 100% (inactive) in test [1], 102% in test [1] (setting [6]), 98.2% in test [1] (setting [7]) and 101% (inactive) in test [3]. Further, the GFP response relative to DMSO is 102% (inactive) in test [2], 102% in test [2] (setting [8]) and 104% in test [2] (setting [9]). Moreover, the GFP response, % of DMSO was 105% (inactive) in test [4], 100% (inactive) in test [5], 101% in test [5] (setting [6]) and 97.1% in test [5] (setting [7]).
For `Cc1cc(Cl)ccc1N1C(=O)CC(SCCC(=O)O)C1=O` (centres undefined), the GFP response vs DMSO in test [1] is 96.4% (inactive); in test [1] (setting [6]), 97.6%; in test [1] (setting [7]) it was 95.3%; in test [3], 102% (inactive). For the same compound, the GFP response relative to DMSO in test [2] was 103% (inactive); in test [2] (setting [8]), 102%; in test [2] (setting [9]), 105%. The GFP response, % of DMSO in test [4] is 97.8% (inactive); in test [5], 103% (inactive); in test [5] (setting [6]) it was 103%; in test [5] (setting [7]), 101%.
With `Clc1ccc(-c2nnnn2-c2ccc(Cl)cc2)cc1`, the GFP response vs DMSO was 101% (inactive) in test [1], 102% in test [1] (setting [6]), 100% in test [1] (setting [7]) and 99.3% (inactive) in test [3]. Further, the GFP response relative to DMSO in test [2] was 97.7% (inactive); in test [2] (setting [8]), 102%; in test [2] (setting [9]), 96.4%. For the same compound, the GFP response, % of DMSO in test [4] is 95.9% (inactive); in test [5], 100% (inactive); in test [5] (setting [6]) it was 101%; in test [5] (setting [7]), 99.3%.
For the compound `COc1ccc(NC(=O)c2ccccc2NC(=O)c2ccccc2)cc1`, the GFP response vs DMSO is 98.4% (inactive) in test [1], 98.4% in test [1] (setting [6]), 99.2% in test [1] (setting [7]) and 96.2% (inactive) in test [3]. For the same compound, the GFP response relative to DMSO is 91.5% (inactive) in test [2], 94.4% in test [2] (setting [8]) and 89.7% in test [2] (setting [9]). Moreover, the GFP response, % of DMSO is 102% (inactive) in test [4], 103% (inactive) in test [5], 101% in test [5] (setting [6]) and 102% in test [5] (setting [7]).
With `CCCc1nnc(N2C(=O)c3cccc4cccc(c34)C2=O)s1`, the GFP response vs DMSO in test [1] is 103% (inactive); in test [1] (setting [6]), 103%; in test [1] (setting [7]), 102%; in test [3], 103% (inactive). In addition, the GFP response relative to DMSO in test [2] was 115% (inactive); in test [2] (setting [8]), 104%; in test [2] (setting [9]), 113%. In addition, the GFP response, % of DMSO in test [4] is 108% (inactive); in test [5], 113% (inactive); in test [5] (setting [6]), 106%; in test [5] (setting [7]), 115%.
Take `Cc1ccc(SC(=O)c2c(C)noc2-c2cc(C)on2)cc1`: the GFP response vs DMSO in test [1] is 103% (inactive); in test [1] (setting [6]) it was 102%; in test [1] (setting [7]), 104%; in test [3], 126% (inactive). The values for the GFP response relative to DMSO in test [2], in test [2] (setting [8]) and in test [2] (setting [9]) were 120% (inactive), 120% and 121%, respectively. For the same compound, the GFP response, % of DMSO in test [4] was 107% (inactive); in test [5] it was 124% (inactive); in test [5] (setting [6]), 124%; in test [5] (setting [7]), 121%.
Take `COc1ccc(N2C(=O)C(Cl)=C(Nc3c(C)n(C)n(-c4ccccc4)c3=O)C2=O)cc1`: the GFP response vs DMSO in test [1] was 102% (inactive); in test [1] (setting [6]), 106%; in test [1] (setting [7]), 101%; in test [3], 99.5% (inactive). In addition, the GFP response relative to DMSO in test [2] is 100% (inactive); in test [2] (setting [8]), 101%; in test [2] (setting [9]), 101%. Further, the GFP response, % of DMSO in test [4] is 89% (inactive); in test [5], 92.1% (inactive); in test [5] (setting [6]) it was 87.2%; in test [5] (setting [7]) it was 87.5%.
